Assay results as given in ChEMBL document CHEMBL3425469, “Discovery of imidazo[2,1-b]thiazole HCV NS4B inhibitors exhibiting synergistic effect with other direct-acting antiviral agents” (J Med Chem, 2015).

Columns and labels:
Hepatitis C virus [1] = test: Antiviral activity against Hepatitis C virus genotype 1b Con 1 infected in human HuH7 cells at 160 nM after 72 hrs by luciferase assay in presence of 24 nM simeprevir; format: functional, Hepacivirus hominis, Huh-7
Outline: (§1)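 Stable Con1 GT1b bicistronic luciferase replicon in Huh-7 cells, 8000 cells/well. Test compound and a marketed DAA or clemizole added alone or together at varied concentrations, 0.5% DMSO final. 72 h at 37°C, then luciferase read with Bright-Glo. Inhibition expressed as % of untreated control, with cytotoxicity run in parallel. CI and DRI derived by the Chou–Talalay median-effect method.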

Hepatitis C virus [2] = test: Antiviral activity against Hepatitis C virus genotype 1b Con 1 infected in human HuH7 cells at 160 nM after 72 hrs by luciferase assay in presence of 0.04 nM daclatasvir; format: functional, Hepacivirus hominis, Huh-7; outline: as §1
Hepatitis C virus [3] = test: Antiviral activity against Hepatitis C virus genotype 1b Con 1 infected in human HuH7 cells at 20 nM after 72 hrs by luciferase assay in presence of 10 uM clemizole; format: functional, Hepacivirus hominis, Huh-7; outline: as §1
Hepatitis C virus [4] = test: Antiviral activity against Hepatitis C virus genotype 1b Con 1 infected in human HuH7 cells at 5 nM after 72 hrs by luciferase assay in presence of 15 uM clemizole; format: functional, Hepacivirus hominis, Huh-7
Outline: (§2)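 Huh-7 cells stably carrying a GT1b Con1 bicistronic luciferase replicon, seeded at 8000 cells/well. The test compound and the partner DAA are dosed orthogonally at various concentrations, final 0.5% DMSO, then incubated 72 h at 37°C. Bright-Glo luciferase read-out gives replicon inhibition as % of untreated control. Cytotoxicity is checked in parallel by CellTiter-Fluor. CI and DRI are derived by the Chou–Talalay median-effect method.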

Hepatitis C virus [5] = test: Antiviral activity against Hepatitis C virus genotype 1b Con 1 infected in human HuH7 cells at 5 nM after 72 hrs by luciferase assay in presence of 60 nM sofobuvir; format: functional, Hepacivirus hominis, Huh-7; outline: as §2
Hepatitis C virus [6] = test: Antiviral activity against Hepatitis C virus genotype 1b Con 1 infected in human HuH7 cells at 160 nM after 72 hrs by luciferase assay in presence of 15 uM clemizole; format: functional, Hepacivirus hominis, Huh-7; outline: as §1
Hepatitis C virus [7] = test: Antiviral activity against Hepatitis C virus genotype 1b Con 1 infected in human HuH7 cells at 40 nM after 72 hrs by luciferase assay in presence of 0.04 nM daclatasvir; format: functional, Hepacivirus hominis, Huh-7; outline: as §2
Hepatitis C virus [8] = test: Antiviral activity against Hepatitis C virus genotype 1b Con 1 infected in human HuH7 cells at 2.5 nM after 72 hrs by luciferase assay in presence of 12.5 uM clemizole; format: functional, Hepacivirus hominis, Huh-7; outline: as §1
Hepatitis C virus [9] = test: Antiviral activity against Hepatitis C virus genotype 1b Con 1 infected in human HuH7 cells at 160 nM after 72 hrs by luciferase assay in presence of 17.5 uM clemizole; format: functional, Hepacivirus hominis, Huh-7; outline: as §1
Hepatitis C virus [10] = test: Antiviral activity against Hepatitis C virus genotype 1b Con 1 infected in human HuH7 cells at 160 nM after 72 hrs by luciferase assay in presence of 2160 nM sofobuvir; format: functional, Hepacivirus hominis, Huh-7; outline: as §1
Hepatitis C virus [11] = test: Antiviral activity against Hepatitis C virus genotype 1b Con 1 infected in human HuH7 cells at 2.5 nM after 72 hrs by luciferase assay in presence of 6 nM simeprevir; format: functional, Hepacivirus hominis, Huh-7; outline: as §1
Hepatitis C virus [12] = test: Antiviral activity against Hepatitis C virus genotype 1b Con 1 infected in human HuH7 cells at 80 nM after 72 hrs by luciferase assay in presence of 17.5 uM clemizole; format: functional, Hepacivirus hominis, Huh-7; outline: as §2
Hepatitis C virus [13] = test: Antiviral activity against Hepatitis C virus genotype 1b Con 1 infected in human HuH7 cells at 160 nM after 72 hrs by luciferase assay in presence of 12 nM simeprevir; format: functional, Hepacivirus hominis, Huh-7; outline: as §1
Hepatitis C virus [14] = test: Antiviral activity against Hepatitis C virus genotype 1b Con 1 infected in human HuH7 cells at 80 nM after 72 hrs by luciferase assay in presence of 7.5 uM clemizole; format: functional, Hepacivirus hominis, Huh-7
Outline: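 Con1 GT1b luciferase replicon Huh-7 cells, seeded at 8000 cells/well. The compound was combined orthogonally with clemizole across a range of concentrations (0.5% DMSO final) and incubated for 72 h at 37°C. Bright-Glo luciferase inhibition was expressed as a percentage of the untreated control. Cytotoxicity was run in parallel.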

Hepatitis C virus [15] = test: Antiviral activity against Hepatitis C virus genotype 1b Con 1 infected in human HuH7 cells at 80 nM after 72 hrs by luciferase assay in presence of 20 uM clemizole; format: functional, Hepacivirus hominis, Huh-7; outline: as §2
Hepatitis C virus [16] = test: Antiviral activity against Hepatitis C virus genotype 1b Con 1 infected in human HuH7 cells at 80 nM after 72 hrs by luciferase assay in presence of 24 nM simeprevir; format: functional, Hepacivirus hominis, Huh-7; outline: as §2
Hepatitis C virus [17] = test: Antiviral activity against Hepatitis C virus genotype 1b Con 1 infected in human HuH7 cells at 40 nM after 72 hrs by luciferase assay in presence of 0.02 nM daclatasvir; format: functional, Hepacivirus hominis, Huh-7; outline: as §2
Hepatitis C virus [18] = test: Antiviral activity against Hepatitis C virus genotype 1b Con 1 infected in human HuH7 cells at 40 nM after 72 hrs by luciferase assay in presence of 3 nM simeprevir; format: functional, Hepacivirus hominis, Huh-7; outline: as §2
Hepatitis C virus [19] = test: Antiviral activity against Hepatitis C virus genotype 1b harboring M423I NS5B (thumb 2) mutation transfected in human HuH7 cells after 72 hrs by luciferase assay; format: functional, cell-based, Hepacivirus hominis; details: Huh-7, 72 h
Outline: (§3)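 Huh-7 cells were transiently electroporated with genotype 1b replicon RNA carrying the specified mutation and plated at 10000 cells/well. Compounds were added at 0.5% DMSO final for 72 h at 37°C. Read-out was Bright-Glo luciferase. EC50 is the mean of two independent runs within 2-fold of each other. A reference drug EC50 was measured alongside each mutant replicon to validate it.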

Hepatitis C virus [20] = test: Antiviral activity against Hepatitis C virus genotype 1b Con 1 infected in human HuH7 cells at 160 nM after 72 hrs by luciferase assay in presence of 0.16 nM daclatasvir; format: functional, Hepacivirus hominis, Huh-7; outline: as §1
Hepatitis C virus [21] = test: Antiviral activity against Hepatitis C virus genotype 1b Con 1 infected in human HuH7 cells at 80 nM after 72 hrs by luciferase assay in presence of 12.5 uM clemizole; format: functional, Hepacivirus hominis, Huh-7; outline: as §2
Hepatitis C virus [22] = test: Antiviral activity against Hepatitis C virus genotype 1b Con 1 infected in human HuH7 cells at 2.5 nM after 72 hrs by luciferase assay in presence of 10 uM clemizole; format: functional, Hepacivirus hominis, Huh-7; outline: as §1
Hepatitis C virus [23] = test: Antiviral activity against Hepatitis C virus genotype 1b harboring H94R mutation transfected in human HuH7 cells after 72 hrs by luciferase assay; format: functional, cell-based, Hepacivirus hominis; details: Huh-7, 72 h; outline: as §3
Hepatitis C virus [24] = test: Antiviral activity against Hepatitis C virus genotype 1b Con 1 infected in human HuH7 cells at 2.5 nM after 72 hrs by luciferase assay in presence of 0.08 nM daclatasvir; format: functional, Hepacivirus hominis, Huh-7; outline: as §1
Hepatitis C virus [25] = test: Antiviral activity against Hepatitis C virus genotype 1b Con 1 infected in human HuH7 cells at 10 nM after 72 hrs by luciferase assay in presence of 15 uM clemizole; format: functional, Hepacivirus hominis, Huh-7; outline: as §1

## O=C(c1nc2scc(C3CC3)n2c1Cl)N1CCN(C2CCCC2)C(=O)C1
Hepatitis C virus [1]
  CI: 0.87
Hepatitis C virus [2]
  CI: 0.42
Hepatitis C virus [3]
  CI: 0.61
Hepatitis C virus [4]
  CI: 0.99
Hepatitis C virus [5]
  CI: 0.85
Hepatitis C virus [6]
  CI: 1.45
Hepatitis C virus [7]
  CI: 0.54
Hepatitis C virus [8]
  CI: 1.07
Hepatitis C virus [9]
  CI: 1.74
Hepatitis C virus [10]
  CI: 0.3
Hepatitis C virus [11]
  CI: 0.59
Hepatitis C virus [12]
  CI: 1.11
Hepatitis C virus [13]
  CI: 0.47
Hepatitis C virus [14]
  CI: 0.85
Hepatitis C virus [15]
  CI: 1.41
Hepatitis C virus [16]
  CI: 0.87
Hepatitis C virus [17]
  CI: 0.78
Hepatitis C virus [18]
  CI: 0.74
Hepatitis C virus [19]
  EC50: 0.009 µM
Hepatitis C virus [20]
  CI: 0.65
Hepatitis C virus [21]
  CI: 0.95
Hepatitis C virus [22]
  CI: 0.87
Hepatitis C virus [23]
  EC50: 3.98 µM
Hepatitis C virus [24]
  CI: 0.66
Hepatitis C virus [25]
  CI: 1.05
